According to ChEMBL document CHEMBL4011622, “The Structure-Activity Relationship of a Tetrahydroisoquinoline Class of N-Methyl-d-Aspartate Receptor Modulators that Potentiates GluN2B-Containing N-Methyl-d-Aspartate Receptors” (J Med Chem, 2017):

How the values were obtained:
[1] = target: T1, Glutamate NMDA receptor; Grin1/Grin2c (Rattus norvegicus) (UniProt P35439+Q00961); test: Positive allosteric modulation of recombinant rat GluN1/GluN2C receptor expressed in xenopus laevis oocyte assessed as potentiation of glutamate and glycine-induced current response at 10 uM at holding potential -40mV by two electrode voltage clamp method relative to control; conditions: for Activity: 30 uM, in the assay text read “at 30 uM” for “at 10 uM”; for Emax: 10 uM
Outline: (§1)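 Two-electrode voltage clamp at -40 mV, 23°C, pH 7.4 Ba²⁺ recording solution, on Xenopus oocytes expressing rat NMDA receptors. Currents were evoked by 100 µM glutamate plus 30 µM glycine, with compound co-applied (DMSO 0.05–0.5% final). […] Each compound used at least 4 oocytes from at least 2 frogs.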

[2] = target: T2, Ionotropic glutamate receptor NMDA 1/2D (Rattus norvegicus) (UniProt P35439+Q62645); test: Positive allosteric modulation of recombinant rat GluN1/GluN2D receptor expressed in xenopus laevis oocyte assessed as potentiation of glutamate and glycine-induced current response at 10 uM at holding potential -40mV by two electrode voltage clamp method relative to control; outline: as §1
[3] = target: Glutamate NMDA receptor; Grin1/Grin2b (Rattus norvegicus, UniProt P35439+Q00960); test: Positive allosteric modulation of recombinant rat GluN1/GluN2B receptor expressed in xenopus laevis oocyte assessed as potentiation of glutamate and glycine-induced current response at holding potential -40mV by two electrode voltage clamp method
Outline: (§2)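 Two-electrode voltage clamp at -40 mV, 23°C, pH 7.4 Ba²⁺ recording solution, on Xenopus oocytes expressing rat NMDA receptors. Currents were evoked by 100 µM glutamate plus 30 µM glycine, with compound co-applied (DMSO 0.05–0.5% final). Each compound used at least 4 oocytes from at least 2 frogs.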

[4] = target: T3, Glutamate NMDA receptor; Grin1/Grin2b (Rattus norvegicus) (UniProt P35439+Q00960); test: Positive allosteric modulation of recombinant rat GluN1/GluN2B receptor expressed in xenopus laevis oocyte assessed as potentiation of glutamate and glycine-induced current response at 10 uM at holding potential -40mV by two electrode voltage clamp method relative to control; conditions: 30 uM, in the assay text read “at 30 uM” for “at 10 uM”; outline: as §1
[5] = target: Ionotropic glutamate receptor NMDA 1/2D (Rattus norvegicus, UniProt P35439+Q62645); test: Positive allosteric modulation of recombinant rat GluN1/GluN2D receptor expressed in xenopus laevis oocyte assessed as potentiation of glutamate and glycine-induced current response at holding potential -40mV by two electrode voltage clamp method; outline: as §2
[6] = target: Glutamate NMDA receptor; Grin1/Grin2c (Rattus norvegicus, UniProt P35439+Q00961); test: Positive allosteric modulation of recombinant rat GluN1/GluN2C receptor expressed in xenopus laevis oocyte assessed as potentiation of glutamate and glycine-induced current response at holding potential -40mV by two electrode voltage clamp method; outline: as §2
[7] = target: T3, Glutamate NMDA receptor; Grin1/Grin2b (Rattus norvegicus); test: Positive allosteric modulation of recombinant rat GluN1/GluN2B receptor expressed in xenopus laevis oocyte assessed as compound concentration required to show two fold increase in glutamate and glycine-induced current response at holding potential -40mV by two electrode voltage clamp method
[8] = target: T2, Ionotropic glutamate receptor NMDA 1/2D (Rattus norvegicus); test: Positive allosteric modulation of recombinant rat GluN1/GluN2D receptor expressed in xenopus laevis oocyte assessed as potentiation of glutamate and glycine-induced current response at 30 uM at holding potential -40mV by two electrode voltage clamp method relative to control; outline: as §2
[9] = target: T1, Glutamate NMDA receptor; Grin1/Grin2c (Rattus norvegicus); test: Positive allosteric modulation of recombinant rat GluN1/GluN2C receptor expressed in xenopus laevis oocyte assessed as potentiation of glutamate and glycine-induced current response at 30 uM at holding potential -40mV by two electrode voltage clamp method relative to control; outline: as §2
[10] = target: T3, Glutamate NMDA receptor; Grin1/Grin2b (Rattus norvegicus); test: Positive allosteric modulation of recombinant rat GluN1/GluN2B receptor expressed in xenopus laevis oocyte assessed as potentiation of glutamate and glycine-induced current response at 30 uM at holding potential -40mV by two electrode voltage clamp method relative to control; outline: as §1
[11] = target: T2, Ionotropic glutamate receptor NMDA 1/2D (Rattus norvegicus); test: Positive allosteric modulation of recombinant rat GluN1/GluN2D receptor expressed in xenopus laevis oocyte assessed as compound concentration required to show two fold increase in glutamate and glycine-induced current response at holding potential -40mV by two electrode voltage clamp method
[12] = target: T1, Glutamate NMDA receptor; Grin1/Grin2c (Rattus norvegicus); test: Positive allosteric modulation of recombinant rat GluN1/GluN2C receptor expressed in xenopus laevis oocyte assessed as compound concentration required to show two fold increase in glutamate and glycine-induced current response at holding potential -40mV by two electrode voltage clamp method
[13] = target: T1, Glutamate NMDA receptor; Grin1/Grin2c (Rattus norvegicus); test: Positive allosteric modulation of recombinant rat GluN1/GluN2C receptor expressed in xenopus laevis oocyte assessed as potentiation of glutamate and glycine-induced current response at 30 uM at holding potential -40mV by two electrode voltage clamp method relative to control
[14] = target: T3, Glutamate NMDA receptor; Grin1/Grin2b (Rattus norvegicus); test: Positive allosteric modulation of recombinant rat GluN1/GluN2B receptor expressed in xenopus laevis oocyte assessed as potentiation of glutamate and glycine-induced current response at 30 uM at holding potential -40mV by two electrode voltage clamp method relative to control
[15] = target: T3, Glutamate NMDA receptor; Grin1/Grin2b (Rattus norvegicus); test: Positive allosteric modulation of recombinant rat GluN1/GluN2B receptor expressed in xenopus laevis oocyte assessed as potentiation of glutamate-induced current response at 30 uM at holding potential -40mV by two electrode voltage clamp method

Compound	Activity [1] [%]	Activity [2] [%]	EC50 [3] [nM]	Emax [4] [%]	EC50 [5] [nM]	Emax [1] [%]	EC50 [6] [nM]	Emax [2] [%]	CD [7] [µM]	Emax [8] [%]	Emax [9] [%]	Emax [10] [%]	CD [11] [µM]	CD [12] [µM]	Activity [13] [%]	Activity [14] [%]	Activity [15] [%]
CCOc1ccc(OCC2c3ccc(OC(C)C)cc3CCN2C(=O)c2ccc(Cl)c(Cl)c2)cc1 (stereo unspecified)	150	122	–	–	–	–	–	–	–	–	–	–	–	–	–	–	–
COc1ccc(OCC2c3ccc(OC(C)C)cc3CCN2C(=O)c2cccc(Br)c2)cc1 (stereo unspecified)	270	312	3900	204	2600	286	1800	338	–	–	–	–	–	–	–	–	–
CCOc1ccc(OCC2c3ccc(OC4CCCC4)cc3CCN2C(=O)c2cccc(Cl)c2)cc1 (stereo unspecified)	187	193	4000	221	4300	210	4200	188	–	–	–	–	–	–	–	–	–
CCOc1ccc(OC[C@@H]2c3ccc(OC(C)C)cc3CCN2C(=S)c2cccc(F)c2)cc1	–	–	490	–	580	–	380	–	1.4	179	154	213	–	–	–	–	–
CC(C)Oc1ccc(OCC2c3ccc(OC(C)C)cc3CCN2C(=S)c2cccc(Cl)c2)cc1 (stereo unspecified)	–	–	550	–	410	–	480	–	4	152	141	209	–	–	–	–	–
CCOc1ccc(OCC2c3ccc(OC(C)C)cc3CCN2C(=O)c2cccc(Cl)c2)cc1 (stereo unspecified)	126	102	5300	158	–	128	1800	–	–	–	–	–	–	–	–	–	–
COc1ccc(OC[C@@H]2c3ccc(OC(C)C)cc3CCN2C(=S)c2cccc(Cl)c2)cc1	–	–	320	–	480	–	480	–	1.5	293	307	214	0.5	0.5	–	–	–
COc1ccccc1OCC1c2ccc(OC(C)C)cc2CCN1C(=O)c1cccc(Cl)c1 (stereo unspecified)	–	99	–	–	–	–	–	–	–	–	–	–	–	–	110	108	–
CC(C)Oc1ccc(OCC2c3ccc(OC(C)C)cc3CCN2C(=S)c2cccc(F)c2)cc1 (stereo unspecified)	–	–	670	–	1200	–	700	–	9	154	158	203	–	–	–	–	–
COc1ccc(OC[C@H]2c3ccc(OC(C)C)cc3CCN2C(=S)c2cccc(Cl)c2)cc1	–	–	–	–	2000	–	1700	–	–	250	253	–	4.9	3.8	–	–	105
CCOc1ccc(OCC2c3ccc(OC(C)C)cc3CCN2C(=O)c2cc(Cl)cc(Cl)c2)cc1 (stereo unspecified)	97	80	–	–	–	–	–	–	–	–	–	–	–	–	–	105	–
COc1ccc(OCC2c3ccc(OC(C)C)cc3CCN2C(=S)c2cccc(F)c2)cc1 (stereo unspecified)	–	–	1400	–	1100	–	970	–	1.9	208	226	259	4.2	2.1	–	–	–
